Assay results pooled from the literature.
Lines come from different studies, so protocols differ. pEC50, pIC50: −log10 of the molar value. ≈ marks a conversion by molar mass, not a printed value.

With `CCOC(=O)N[C@@H](C(=O)N1CCC[C@H]1C(=O)Nc1cccc(C#CC#Cc2cccc(NC(=O)[C@@H]3CCCN3C(=O)[C@H](NC(=O)OCC)C(C)C)c2)c1)C(C)C` the pEC50 was 7.15 (Hepatitis C virus; viral replication, inhibitor, luciferase; Huh-5-2, GETYPE1B; 72 h, replicon).
The MIC of `CCCCCCC/C=C/C(=O)N1C(=O)/C(=C(/C)O)C(=O)C1CO` (stereo not shown) is reported as over 200 µg/mL (Proteus mirabilis; microbial growth; ATCC25933).
The IC50 of `CCOC(=O)c1cc(C#N)c(=O)n(NS(=O)(=O)c2ccccc2)c1N` is reported as 88 µg/mL (Enterovirus B; plaque formation; BGM, B4).
`CCCCCCC/C=C/C(=O)N1C(=O)/C(=C(\O)c2ccncc2)C(=O)C1CC(C)C` (stereo not shown) has an MIC of over 200 µg/mL (Proteus mirabilis; microbial growth; ATCC25933).
With `COC(=O)N[C@H](C(=O)N1CCC[C@H]1c1nc(-c2ccc(-c3ccc(-c4c[nH]c([C@@H]5CCCN5C(=O)[C@@H](NC(=O)OC)C(C)C)n4)cc3)cc2)c[nH]1)C(C)C` the pEC50 was 10.68 (Hepatitis C virus; viral replication, inhibitor, luciferase; GETYPE4A; replicon).
With `Nc1nc(Cl)c2ncn([C@@H]3O[C@H](CO)[C@@H](F)[C@@H]3F)c2n1` the EC90 was over 10000 nM (Hepatitis C virus; viral replication, inhibitor; Huh-7; replicon).
The inhibition of `Nc1ncnc2c1c([N+](=O)[O-])cn2[C@@H]1C=C(CO)[C@@H](O)[C@H]1O` is reported as 31.5% (Hepatitis C virus; viral replication, inhibitor, luciferase; Huh7 ET; 20 µM, replicon).
For `Cc1cn([C@H]2C[C@H](N=[N+]=[N-])[C@@H](CO)O2)c(=O)[nH]c1=O`, the pEC50 was under 5.00 (Hepatitis C virus; viral replication, inhibitor; Huh-7; replicon).
For `COc1ccc(CN2C[C@H]3CC[C@@H]4[C@](C)(CO)[C@H](O)CC[C@@]4(C)[C@@H]3C[C@@H]2C2=CCOC2=O)cc1`, the inhibition was 1.9% (unidentified human coronavirus; cytopathic effect; MRC5; 25 µM, 72 h).
The pIC50 of `O=[N+]([O-])c1ccc(O)c2ncccc12` is reported as 6.25 (Acinetobacter baumannii; microbial growth; 19606).
`Cc1c(NN=C2SC(CC#N)=NC2=O)c(=O)n(-c2ccccc2)n1C` gave an inhibition zone of 15 mm (Acinetobacter baumannii; microbial growth, well diffusion; 100000 µg/mL).
`CN[C@H](CC(C)C)C(=O)N[C@H]1C(=O)N[C@@H](CC(N)=O)C(=O)N[C@H]2C(=O)N[C@H]3C(=O)N[C@H](C(=O)N[C@H](C(=O)O)c4cc(O)cc(O)c4-c4cc3ccc4O)[C@H](O)c3ccc(c(Cl)c3)Oc3cc2cc(c3O[C@@H]2O[C@H](CO)[C@@H](O)[C@H](O)[C@H]2O[C@H]2C[C@](C)(N)[C@H](O)[C@H](C)O2)Oc2ccc(cc2Cl)[C@H]1O` gave an MBC of over 128 µM (Acinetobacter baumannii; microbial killing, broth dilution; BAA747).
For `COc1nc(OC)c2ncn([C@@H]3O[C@H](CO)[C@@H](F)[C@@H]3F)c2n1`, the pEC50 was under 5.00 (Hepatitis C virus; viral replication, inhibitor; Huh-7; replicon).
For `Cc1c(NN=C2SC(C(C#N)=Cc3ccccc3)=NC2=O)c(=O)n(-c2ccccc2)n1C`, the inhibition zone was 16 mm (Acinetobacter baumannii; microbial growth, well diffusion; 100000 µg/mL).
The IC50 of `O=C(CNc1nc(NS(=O)(=O)c2ccccc2)ncc1-c1nc2ccccc2s1)c1ccc(Br)cc1` is reported as 84 µg/mL (Enterovirus B; plaque formation; BGM, B4).
For `CC1(C)OC[C@@]2(C)[C@H]3CC[C@@H]4CN(Cc5ccc(C(F)(F)F)cc5)[C@@H](C5=CCOC5=O)C[C@H]4[C@]3(C)CC[C@H]2O1`, the inhibition was 88.3% (unidentified human coronavirus; cytopathic effect; MRC5; 25 µM, 72 h).
For `C[C@@]1(O)[C@H](O)[C@@H](CO)O[C@H]1n1ccc(N)nc1=O`, the pEC50 was 5.74 (Hepatitis C virus; viral replication, inhibitor; Huh-7; replicon).
The MIC of `CCCCCCC/C=C/C(=O)N1C(=O)/C(=C(\O)c2ccc(O)cc2)C(=O)C1CC(C)C` (stereo not shown) is reported as over 200 µg/mL (Proteus mirabilis; microbial growth; ATCC25933).
With `COc1nc(Cl)nc2c1ncn2[C@@H]1O[C@H](CO)[C@@H](F)[C@@H]1F` the pEC50 was under 5.00 (Hepatitis C virus; viral replication, inhibitor; Huh-7; replicon).
For `Cc1c(NN=C2SC(C(C#N)=Cc3ccc(Cl)cc3)=NC2=O)c(=O)n(-c2ccccc2)n1C`, the inhibition zone was 13 mm (Acinetobacter baumannii; microbial growth, well diffusion; 100000 µg/mL).
`Cc1ccc(S(=O)(=O)Nc2nc(N)c(-c3nc4ccccc4s3)c(-c3ccc(F)cc3)n2)cc1` gave an IC50 of 82 µg/mL (Enterovirus B; plaque formation; BGM, B4).
`CC(C)Oc1c(NC(=O)c2ccc(NC(=O)[C@H](CC(N)=O)NC(=O)c3ccc(NC(=O)c4ccc(C#N)cn4)cc3)cc2)ccc(C(=O)Nc2ccc(C(=O)O)cc2)c1O` gave an MIC of 4 µg/mL (≈ 4.92 µM) (Proteus mirabilis; microbial growth; DSM4479).
For `Nc1nc(N)c2ncn([C@@H]3O[C@H](CO)[C@@H](F)[C@@H]3F)c2n1`, the EC90 was over 10000 nM (Hepatitis C virus; viral replication, inhibitor; Huh-7; replicon).
`COc1cc(O)c(CC=C(C)C)c(O)c1C(=O)/C=C/c1ccc(O)cc1` gave a pIC50 of 6.11 (Leishmania tarentolae; parasite growth, resazurin; 48 h, promastigote).
`CC1(C)OC[C@@]2(C)[C@H]3CC[C@@H]4CN(Cc5cccs5)[C@@H](C5=CCOC5=O)C[C@H]4[C@]3(C)CC[C@H]2O1` has an inhibition of 38.4% (unidentified human coronavirus; cytopathic effect; MRC5; 25 µM, 72 h).
For `CC(C)COC(=O)N[C@H](C(=O)N1CCC[C@H]1C(=O)Nc1cccc(C#CC#Cc2cccc(NC(=O)[C@@H]3CCCN3C(=O)[C@@H](NC(=O)OCC(C)C)C(C)C)c2)c1)C(C)C`, the pEC50 was 6.42 (Hepatitis C virus; viral replication, inhibitor, luciferase; Huh-5-2, GETYPE1B; 72 h, replicon).
`CCOC(=O)C=c1[nH]c(=O)c(=Cc2cn(-c3ccccc3)nc2-c2ccccc2)s1` gave an inhibition zone of 12 mm (Acinetobacter baumannii; microbial growth, well diffusion; 100000 µg/mL).
`CCOC(=O)N[C@H](CC(C)C)C(=O)N1CCC[C@@H]1C(=O)Nc1ccc(C#CC#Cc2ccc(NC(=O)[C@H]3CCCN3C(=O)[C@@H](CC(C)C)NC(=O)OCC)cc2)cc1` gave a pEC50 of under 5.00 (Hepatitis C virus; viral replication, inhibitor, luciferase; Huh-5-2, GETYPE1B; 72 h, replicon).
`Nc1nc(NS(=O)(=O)c2ccccc2)nc(-c2ccc(Cl)cc2)c1-c1nc2ccccc2s1` has an IC50 of 91 µg/mL (Enterovirus B; plaque formation; BGM, B4).
`CC1(C)OC[C@@]2(C)[C@H]3CC[C@@H]4CN(Cc5ccccc5C5CC5)[C@@H](C5=CCOC5=O)C[C@H]4[C@]3(C)CC[C@H]2O1` has an inhibition of 93.2% (unidentified human coronavirus; cytopathic effect; MRC5; 25 µM, 72 h).
For `COC(=O)N[C@H](C(=O)N1CCC[C@H]1c1ncc(-c2ccc(-c3ccc(-c4cnc([C@@H]5CCCN5C(=O)[C@@H](NC(=O)OC)C(C)C)[nH]4)cc3)cc2)[nH]1)C(C)C`, the pEC50 was 11.46 (Hepatitis C virus; viral replication, inhibitor; HEK-293T, GETYPE2A; replicon).
The MIC of `CCCCCCC/C=C/C(=O)N1C(=O)/C(=C(\O)c2ccc(F)cc2)C(=O)C1CC(C)C` (stereo not shown) is reported as over 200 µg/mL (Proteus mirabilis; microbial growth; ATCC25933).
`COC(=O)N[C@H](CC(C)C)C(=O)N1CCC[C@H]1C(=O)Nc1cccc(C#CC#Cc2cccc(NC(=O)[C@@H]3CCCN3C(=O)[C@@H](CC(C)C)NC(=O)OC)c2)c1` gave a pEC50 of 10.16 (Hepatitis C virus; viral replication, inhibitor, luciferase; Huh-5-2, GETYPE1B; 72 h, replicon).
`Nc1nc(-c2ccccc2)nc2[nH]nc(Nc3ccc(C(F)(F)F)cc3)c12` gave a pIC50 of 6.85 (Enterovirus B; cytopathic effect; HeLa, CVB3).
`Nc1nc(Cl)c2ncn([C@@H]3O[C@H](COC(=O)c4ccccc4)[C@@H](F)[C@@H]3F)c2n1` gave a pEC50 of 5.33 (Hepatitis C virus; viral replication, inhibitor; Huh-7; replicon).
`CC(=O)OC[C@@]1(C)[C@H]2CC[C@@H]3CN(CCC(C)C)[C@@H](C4=CCOC4=O)C[C@H]3[C@]2(C)CC[C@H]1OC(C)=O` has an inhibition of 105% (unidentified human coronavirus; cytopathic effect; MRC5; 25 µM, 72 h).
For `CCOC(=O)c1c(N)csc1-c1cn(-c2ccccc2)nc1-c1ccc(C)cc1`, the MBC was 0.25 µg/mL (Acinetobacter baumannii; microbial killing, broth dilution).
The MIC of `CCCCCCC/C=C/C(=O)N1C(=O)/C(=C(\O)c2ccccc2)C(=O)C1CC(C)C` (stereo not shown) is reported as over 200 µg/mL (Proteus mirabilis; microbial growth; ATCC25933).
`COc1ccc(CN2C[C@H]3CC[C@@H]4[C@](C)(COC(C)=O)[C@H](OC(C)=O)CC[C@@]4(C)[C@@H]3C[C@@H]2C2=CCOC2=O)cc1` has an inhibition of 5.1% (unidentified human coronavirus; cytopathic effect; MRC5; 25 µM, 72 h).
`CCOC(=O)N[C@@H](CC(C)C)C(=O)N1CCC[C@H]1C(=O)Nc1cccc(C#CC#Cc2cccc(NC(=O)[C@@H]3CCCN3C(=O)[C@H](CC(C)C)NC(=O)OCC)c2)c1` has a pEC50 of 7.39 (Hepatitis C virus; viral replication, inhibitor, luciferase; GETYPE4A; replicon).
With `CC(=O)OC[C@@]1(C)[C@H]2CC[C@@H]3CN(Cc4cccs4)[C@@H](C4=CCOC4=O)C[C@H]3[C@]2(C)CC[C@H]1OC(C)=O` the inhibition was 31.2% (unidentified human coronavirus; cytopathic effect; MRC5; 25 µM, 72 h).
For `CCOC(=O)N[C@H](C(=O)N1CCC[C@H]1C(=O)Nc1ccc(C#CC#Cc2ccc(NC(=O)[C@@H]3CCCN3C(=O)[C@@H](NC(=O)OCC)C(C)C)cc2)cc1)C(C)C`, the pEC50 was 7.05 (Hepatitis C virus; viral replication, inhibitor, luciferase; Huh-5-2, GETYPE1B; 72 h, replicon).
`C[C@@]12COCO[C@@H]1CC[C@]1(C)[C@@H]2CC[C@@H]2CN(Cc3ccc(F)cc3)[C@@H](C3=CCOC3=O)C[C@H]21` gave an inhibition of 32% (unidentified human coronavirus; cytopathic effect; MRC5; 25 µM, 72 h).
With `CCCCOC(=O)N[C@H](C(=O)N1CCC[C@H]1C(=O)Nc1ccc(C#CC#Cc2ccc(NC(=O)[C@@H]3CCCN3C(=O)[C@@H](NC(=O)OCCCC)C(C)C)cc2)cc1)C(C)C` the pEC50 was 6.04 (Hepatitis C virus; viral replication, inhibitor, luciferase; Huh-5-2, GETYPE1B; 72 h, replicon).
The pEC50 of `[N-]=[N+]=Nc1nc(N=[N+]=[N-])c2ncn([C@@H]3O[C@H](COC(=O)c4ccccc4)[C@@H](F)[C@@H]3F)c2n1` is reported as under 5.00 (Hepatitis C virus; viral replication, inhibitor; Huh-7; replicon).
`Cc1c(NC(=O)CC2=NC(=O)CS2)c(=O)n(-c2ccccc2)n1C` gave an MBC of 0.25 µg/mL (Acinetobacter baumannii; microbial killing, broth dilution).
